# System: 15 base pair duplex DNA
# Assay: Near-UV circular dichroism / UV absorbance titration of duplex DNA with peptide
# Type: binding
# Conditions: UV absorbance spectra during titration of duplex DNA, room temperature
# In short: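 15 bp duplex DNA at 1.66 µM (typically 1–2 µM) was titrated at room temperature with small additions of a 5 mg/ml peptide stock. UV absorbance was acquired at the same time as the near-UV CD, in a 10 mm cell from 340 to 220 nm, across increasing peptide/DNA molar ratios. Uncorrected spectra show light scattering; zeroed spectra (340 nm) track 260 nm absorbance.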
substance,measurement,value
GIGKFLHSAKKFGKAFVGEIMNS-NH2 [Magainin 2 amide],Turbidity (light scattering) above 310 nm of DNA with peptide,absence of turbidity

# Source: publication PMC3309561 (Biochimica et biophysica acta, 2010)
